# According to ChEMBL document CHEMBL4689842, “EUbOPEN Chemogenomics Library wave 1” (2021):
# Several values for one entry are separate records, joined by “and”; a condition that tells them apart may be missing. Identical values can stand only once.
# Tested on: U2OS
# Experiment: Multiplex assay against U2OS
# Assay type: toxicity, cell-based
# Conditions: human
# How it was run: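 Hoechst33342, BioTracker Green Microtubule Cytoskeleton Dye, MitoTracker Red and Annexin V Alexa Fluor 680 were added to live cells at seeding, and imaging on a CQ1 microscope at 37°C and 5% CO2 followed compound addition. Gating by CellPathfinder machine learning separated cells into Hoechst high-intensity objects or normal cells, then normal cells into healthy, pyknosed or fragmented nuclei, then pyknosed cells into mitotic or apoptotic. Per cents of healthy-nucleus cells are reported for the tubulin, mitochondrial-mass and membrane-permeability phenotypes.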
# [1] = 12 h, 1 µM, compound concentration 1 uM, replicate 1
# [2] = 12 h, 1 µM, compound concentration 1 uM, replicate 2
# [3] = 12 h, 10 µM, compound concentration 10 uM, replicate 1
# [4] = 12 h, 10 µM, compound concentration 10 uM, replicate 2
# [5] = 24 h, 1 µM, compound concentration 1 uM, replicate 1
# [6] = 24 h, 1 µM, compound concentration 1 uM, replicate 2
# [7] = 24 h, 10 µM, compound concentration 10 uM, replicate 1
# [8] = 24 h, 10 µM, compound concentration 10 uM, replicate 2
# [9] = 48 h, 10 µM, compound concentration 10 uM, replicate 1
# [10] = 48 h, 10 µM, compound concentration 10 uM, replicate 2
compound,measurement,setting,value
CNC(=O)c1nn(C)c2c1C(C)(C)Cc1cnc(Nc3ccc(N4CCN(C)CC4)cc3)nc1-2 [MILCICLIB],Population Apoptotic (%),[1],39%
same,Population Fragmented Nuclei (%),[1],17%
same,Population Healthy Nuclei (%),[1],66%
same,Population Hoechst High Intensity Objects (%),[1],6%
same,Population Membrane Permeable-Phenotype (%),[1],25%
same,Population Mitochondria Different-Phenotype (%),[1],64%
same,Population Mitotic Cells (%),[1],60%
same,Population Normal (%),[1],93%
same,Population Pyknosed Nuclei (%),[1],15%
same,Population Tubulin-Different-Phenotype (%),[1],100%
same,Total Cell Count,[1],194
same,Population Apoptotic (%),[2],58%
same,Population Fragmented Nuclei (%),[2],18%
same,Population Healthy Nuclei (%),[2],69%
same,Population Hoechst High Intensity Objects (%),[2],18%
same,Population Membrane Permeable-Phenotype (%),[2],12%
same,Population Mitochondria Different-Phenotype (%),[2],76%
same,Population Mitotic Cells (%),[2],41%
same,Population Normal (%),[2],81%
same,Population Pyknosed Nuclei (%),[2],12%
same,Population Tubulin-Different-Phenotype (%),[2],90%
same,Total Cell Count,[2],163
same,Population Apoptotic (%),[3],60% and 50% and 62%
same,Population Fragmented Nuclei (%),[3],16% and 20% and 13%
same,Population Healthy Nuclei (%),[3],49% and 42% and 64%
same,Population Hoechst High Intensity Objects (%),[3],7% and 10% and 5%
same,Population Membrane Permeable-Phenotype (%),[3],20% and 15% and 29%
same,Population Mitochondria Different-Phenotype (%),[3],95% and 98% and 57%
same,Population Mitotic Cells (%),[3],40% and 50% and 37%
same,Population Normal (%),[3],92% and 89% and 94%
same,Population Pyknosed Nuclei (%),[3],33% and 37% and 21%
same,Population Tubulin-Different-Phenotype (%),[3],98% and 100% and 99%
same,Total Cell Count,[3],208 and 243 and 221
same,Population Apoptotic (%),[4],73% and 55%
same,Population Fragmented Nuclei (%),[4],12% and 8%
same,Population Healthy Nuclei (%),[4],54% and 68% and 62%
same,Population Membrane Permeable-Phenotype (%),[4],28% and 25% and 24%
same,Population Mitochondria Different-Phenotype (%),[4],100% and 76%
same,Population Mitotic Cells (%),[4],26% and 44%
same,Population Normal (%),[4],90% and 85% and 97%
same,Population Pyknosed Nuclei (%),[4],25% and 19% and 29%
same,Population Tubulin-Different-Phenotype (%),[4],91%
same,Total Cell Count,[4],122 and 87 and 65
same,Population Apoptotic (%),[5],85%
same,Population Fragmented Nuclei (%),[5],17%
same,Population Healthy Nuclei (%),[5],54%
same,Population Hoechst High Intensity Objects (%),[5],11%
same,Population Membrane Permeable-Phenotype (%),[5],33%
same,Population Mitochondria Different-Phenotype (%),[5],92%
same,Population Mitotic Cells (%),[5],14%
same,Population Normal (%),[5],88%
same,Population Pyknosed Nuclei (%),[5],27%
same,Population Tubulin-Different-Phenotype (%),[5],100%
same,Total Cell Count,[5],186
same,Population Apoptotic (%),[6],86%
same,Population Fragmented Nuclei (%),[6],20%
same,Population Healthy Nuclei (%),[6],60%
same,Population Hoechst High Intensity Objects (%),[6],23%
same,Population Membrane Permeable-Phenotype (%),[6],22%
same,Population Mitochondria Different-Phenotype (%),[6],83%
same,Population Mitotic Cells (%),[6],13%
same,Population Normal (%),[6],76%
same,Population Pyknosed Nuclei (%),[6],18%
same,Population Tubulin-Different-Phenotype (%),[6],87%
same,Total Cell Count,[6],160
same,Population Apoptotic (%),[7],78% and 87% and 84%
same,Population Fragmented Nuclei (%),[7],20% and 22% and 15%
same,Population Healthy Nuclei (%),[7],27% and 32% and 52%
same,Population Hoechst High Intensity Objects (%),[7],15% and 11%
same,Population Membrane Permeable-Phenotype (%),[7],40% and 25% and 36%
same,Population Mitochondria Different-Phenotype (%),[7],100% and 93%
same,Population Mitotic Cells (%),[7],21% and 12% and 15%
same,Population Normal (%),[7],84% and 88%
same,Population Pyknosed Nuclei (%),[7],51% and 45% and 32%
same,Population Tubulin-Different-Phenotype (%),[7],100% and 95% and 96%
same,Total Cell Count,[7],235 and 238 and 280
same,Population Apoptotic (%),[8],66% and 83% and 86%
same,Population Fragmented Nuclei (%),[8],9% and 14%
same,Population Healthy Nuclei (%),[8],49% and 64% and 61%
same,Population Hoechst High Intensity Objects (%),[8],12% and 13% and 18%
same,Population Membrane Permeable-Phenotype (%),[8],56% and 31% and 62%
same,Population Mitochondria Different-Phenotype (%),[8],82%
same,Population Mitotic Cells (%),[8],33% and 16% and 13%
same,Population Normal (%),[8],87% and 86% and 81%
same,Population Pyknosed Nuclei (%),[8],40% and 21% and 28%
same,Population Tubulin-Different-Phenotype (%),[8],93%
same,Total Cell Count,[8],78 and 113 and 118
same,Population Apoptotic (%),[9],86% and 85%
same,Population Fragmented Nuclei (%),[9],29% and 24%
same,Population Healthy Nuclei (%),[9],9% and 15%
same,Population Hoechst High Intensity Objects (%),[9],15% and 20%
same,Population Membrane Permeable-Phenotype (%),[9],26% and 55%
same,Population Mitochondria Different-Phenotype (%),[9],100%
same,Population Mitotic Cells (%),[9],13% and 14%
same,Population Normal (%),[9],84% and 79%
same,Population Pyknosed Nuclei (%),[9],61% and 59%
same,Population Tubulin-Different-Phenotype (%),[9],89%
same,Total Cell Count,[9],315 and 232
same,Population Apoptotic (%),[10],76% and 84%
same,Population Fragmented Nuclei (%),[10],11% and 10%
same,Population Healthy Nuclei (%),[10],38% and 52%
same,Population Hoechst High Intensity Objects (%),[10],30% and 27%
same,Population Membrane Permeable-Phenotype (%),[10],87% and 71%
same,Population Mitochondria Different-Phenotype (%),[10],97%
same,Population Mitotic Cells (%),[10],23% and 15%
same,Population Normal (%),[10],70% and 72%
same,Population Pyknosed Nuclei (%),[10],50% and 37%
same,Population Tubulin-Different-Phenotype (%),[10],100% and 95%
same,Total Cell Count,[10],118 and 104
COc1cc2c(Nc3ccc(NC(=O)c4ccccc4)cc3)ncnc2cc1OCCCN1CCOCC1,Population Apoptotic (%),[1],18%
same,Population Fragmented Nuclei (%),[1],8%
same,Population Healthy Nuclei (%),[1],77%
same,Population Hoechst High Intensity Objects (%),[1],1%
same,Population Membrane Permeable-Phenotype (%),[1],63%
same,Population Mitochondria Different-Phenotype (%),[1],24%
same,Population Mitotic Cells (%),[1],81%
same,Population Normal (%),[1],98%
same,Population Pyknosed Nuclei (%),[1],13%
same,Population Tubulin-Different-Phenotype (%),[1],99%
same,Total Cell Count,[1],121
same,Population Apoptotic (%),[2],0%
same,Population Fragmented Nuclei (%),[2],20%
same,Population Healthy Nuclei (%),[2],74%
same,Population Hoechst High Intensity Objects (%),[2],12%
same,Population Membrane Permeable-Phenotype (%),[2],67%
same,Population Mitochondria Different-Phenotype (%),[2],14%
same,Population Mitotic Cells (%),[2],100%
same,Population Normal (%),[2],87%
same,Population Pyknosed Nuclei (%),[2],5%
same,Population Tubulin-Different-Phenotype (%),[2],92%
same,Total Cell Count,[2],97
same,Population Apoptotic (%),[3],44%
same,Population Fragmented Nuclei (%),[3],5%
same,Population Healthy Nuclei (%),[3],86%
same,Population Hoechst High Intensity Objects (%),[3],3%
same,Population Membrane Permeable-Phenotype (%),[3],10%
same,Population Mitochondria Different-Phenotype (%),[3],24%
same,Population Mitotic Cells (%),[3],55%
same,Population Normal (%),[3],96%
same,Population Pyknosed Nuclei (%),[3],7%
same,Total Cell Count,[3],215
same,Population Apoptotic (%),[4],0%
same,Population Fragmented Nuclei (%),[4],10%
same,Population Healthy Nuclei (%),[4],87%
same,Population Hoechst High Intensity Objects (%),[4],11%
same,Population Membrane Permeable-Phenotype (%),[4],13%
same,Population Mitochondria Different-Phenotype (%),[4],38%
same,Population Mitotic Cells (%),[4],100%
same,Population Normal (%),[4],88%
same,Population Pyknosed Nuclei (%),[4],2%
same,Population Tubulin-Different-Phenotype (%),[4],14%
same,Total Cell Count,[4],115
same,Population Apoptotic (%),[5],19%
same,Population Fragmented Nuclei (%),[5],16%
same,Population Healthy Nuclei (%),[5],63%
same,Population Hoechst High Intensity Objects (%),[5],2%
same,Population Membrane Permeable-Phenotype (%),[5],48%
same,Population Mitochondria Different-Phenotype (%),[5],39%
same,Population Mitotic Cells (%),[5],80%
same,Population Normal (%),[5],97%
same,Population Pyknosed Nuclei (%),[5],19%
same,Population Tubulin-Different-Phenotype (%),[5],98%
same,Total Cell Count,[5],129
same,Population Apoptotic (%),[6],26%
same,Population Fragmented Nuclei (%),[6],24%
same,Population Healthy Nuclei (%),[6],61%
same,Population Hoechst High Intensity Objects (%),[6],7%
same,Population Membrane Permeable-Phenotype (%),[6],44%
same,Population Mitochondria Different-Phenotype (%),[6],43%
same,Population Mitotic Cells (%),[6],73%
same,Population Normal (%),[6],92%
same,Population Pyknosed Nuclei (%),[6],14%
same,Population Tubulin-Different-Phenotype (%),[6],95%
same,Total Cell Count,[6],108
same,Population Apoptotic (%),[7],18%
same,Population Fragmented Nuclei (%),[7],7%
same,Population Healthy Nuclei (%),[7],83%
same,Population Hoechst High Intensity Objects (%),[7],8%
same,Population Membrane Permeable-Phenotype (%),[7],13%
same,Population Mitochondria Different-Phenotype (%),[7],37%
same,Population Mitotic Cells (%),[7],81%
same,Population Normal (%),[7],91%
same,Population Pyknosed Nuclei (%),[7],9%
same,Population Tubulin-Different-Phenotype (%),[7],18%
same,Total Cell Count,[7],237
same,Population Apoptotic (%),[8],25%
same,Population Fragmented Nuclei (%),[8],14%
same,Population Healthy Nuclei (%),[8],77%
same,Population Hoechst High Intensity Objects (%),[8],10%
same,Population Membrane Permeable-Phenotype (%),[8],14%
same,Population Mitochondria Different-Phenotype (%),[8],25%
same,Population Mitotic Cells (%),[8],75%
same,Population Normal (%),[8],89%
same,Population Pyknosed Nuclei (%),[8],8%
same,Population Tubulin-Different-Phenotype (%),[8],22%
same,Total Cell Count,[8],115
